Experimental data taken from ChEMBL document CHEMBL1142169, “In vitro antibacterial activity of the pyrrolopyrazolyl-substituted oxazolidinone RWJ-416457” (2007).
Values after ≈ are worked out from the molar mass of the structure shown.

What was measured:
Type in all cases: functional
Staphylococcus aureus [1] = experiment: Antibacterial activity against methicillin-susceptible Staphylococcus aureus
Procedure, shortened: (§1)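 MIC by CLSI (formerly NCCLS) broth microdilution for aerobically growing bacteria.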

Staphylococcus aureus [2] = experiment: Antibacterial activity against methicillin-resistant Staphylococcus aureus; procedure, shortened: as §1
Staphylococcus [3] = experiment: Antibacterial activity against methicillin-resistant coagulase-negative staphylococci; procedure, shortened: as §1
Staphylococcus aureus [4] = experiment: Antibacterial activity against community-acquired methicillin-resistant Staphylococcus aureus; procedure, shortened: as §1
Staphylococcus aureus [5] = experiment: Antibacterial activity against vancomycin-intermediate methicillin-resistant Staphylococcus aureus; procedure, shortened: as §1
Enterococcus faecalis [6] = experiment: Antibacterial activity against linezolid-susceptible Enterococcus faecalis; procedure, shortened: as §1
Staphylococcus [7] = experiment: Antibacterial activity against coagulase-negative staphylococci; procedure, shortened: as §1
Enterococcus faecium = experiment: Antibacterial activity against linezolid-susceptible Enterococcus faecium; procedure, shortened: as §1
Staphylococcus [8] = experiment: Antibacterial activity against methicillin-susceptible coagulase-negative staphylococci; procedure, shortened: as §1
Staphylococcus aureus [9] = experiment: Antibacterial activity against Staphylococcus aureus; procedure, shortened: as §1
Legionella pneumophila = experiment: Antibacterial activity against Legionella pneumophila
Procedure, shortened: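 L. pneumophila broth microdilution. Inoculum suspended in buffered yeast extract broth and added to wells holding serial antibiotic dilutions. Incubated aerobically at 34°C to 36°C for 48 h. MIC taken as the lowest concentration inhibiting visible growth.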

Streptococcus pneumoniae [10] = experiment: Antibacterial activity against Streptococcus pneumoniae; procedure, shortened: as §1
Staphylococcus aureus [11] = experiment: Antibacterial activity against methicillin-resistant Staphylococcus aureus OC 2878 by time kill experiments
Procedure, shortened: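 Time-kill by CLSI methodology with drug at four times the MIC against MRSA OC 2878, alongside a drug-free control culture. Viable counts were followed over time.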

Streptococcus pneumoniae [12] = experiment: Antibacterial activity against fluoroquinolone-resistant Streptococcus pneumoniae; procedure, shortened: as §1
Enterococcus faecalis [13] = experiment: Antibacterial activity against Enterococcus faecalis ATCC 51922 by time kill experiments
Procedure, shortened: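 Time-kill curves run per CLSI methodology, with drug at four times the MIC measured for the isolate. Growth in drug-containing medium was followed alongside a drug-free control medium over time.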

Streptococcus pneumoniae [14] = experiment: Antibacterial activity against penicillin-resistant Streptococcus pneumoniae; procedure, shortened: as §1
[15] = system: Mycoplasmoides pneumoniae; experiment: Antibacterial activity against Mycoplasma pneumoniae
Procedure, shortened: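 Microbroth MIC following Waites et al. Isolates were titred in SP4 glucose broth by serial 10-fold dilution to count color changing units. Drug was serially diluted in antibiotic-free SP4 glucose broth and inoculated at 104 CCU/ml, then incubated at 35°C until control wells changed color. The MIC was the lowest concentration preventing color change.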

Streptococcus pyogenes = experiment: Antibacterial activity against macrolide-resistant Streptococcus pyogenes; procedure, shortened: as §1
Streptococcus pneumoniae [16] = experiment: Antibacterial activity against macrolide-resistant Streptococcus pneumoniae; procedure, shortened: as §1
Moraxella catarrhalis = experiment: Antibacterial activity against Moraxella catarrhalis
Procedure, shortened: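 MIC determined by the CLSI (formerly NCCLS) broth microdilution procedure for aerobically growing bacteria.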

| Structure (SMILES) | MIC50 (Staphylococcus aureus [1]) [µg/mL] | MIC90 (Staphylococcus aureus [1]) [µg/mL] | MIC50 (Staphylococcus aureus [2]) [µg/mL] | MIC90 (Staphylococcus aureus [2]) [µg/mL] | MIC50 (Staphylococcus [3]) [µg/mL] | MIC90 (Staphylococcus [3]) [µg/mL] | MIC50 (Staphylococcus aureus [4]) [µg/mL] | MIC90 (Staphylococcus aureus [4]) [µg/mL] | MIC50 (Staphylococcus aureus [5]) [µg/mL] | MIC90 (Staphylococcus aureus [5]) [µg/mL] | MIC50 (Enterococcus faecalis [6]) [µg/mL] | MIC90 (Enterococcus faecalis [6]) [µg/mL] | MIC50 (Staphylococcus [7]) [µg/mL] | MIC90 (Staphylococcus [7]) [µg/mL] | MIC50 (Enterococcus faecium) [µg/mL] | MIC90 (Enterococcus faecium) [µg/mL] | MIC50 (Staphylococcus [8]) [µg/mL] | MIC90 (Staphylococcus [8]) [µg/mL] | MIC50 (Staphylococcus aureus [9]) [µg/mL] | MIC90 (Staphylococcus aureus [9]) [µg/mL] | also measured |
| --- | --- | --- | --- | --- | --- | --- | --- | --- | --- | --- | --- | --- | --- | --- | --- | --- | --- | --- | --- | --- | --- |
| CN[C@H](CC(C)C)C(=O)N[C@H]1C(=O)N[C@@H](CC(N)=O)C(=O)N[C@H]2C(=O)N[C@H]3C(=O)N[C@H](C(=O)N[C@H](C(=O)O)c4cc(O)cc(O)c4-c4cc3ccc4O)[C@H](O)c3ccc(c(Cl)c3)Oc3cc2cc(c3O[C@@H]2O[C@H](CO)[C@@H](O)[C@H](O)[C@H]2O[C@H]2C[C@](C)(N)[C@H](O)[C@H](C)O2)Oc2ccc(cc2Cl)[C@H]1O [VANCOMYCIN] | 1 (≈ 0.69 µM) | 2 (≈ 1.38 µM) | 1 (≈ 0.69 µM) | 4 (≈ 2.76 µM) | 2 (≈ 1.38 µM) | 4 (≈ 2.76 µM) | 1 (≈ 0.69 µM) | 1 (≈ 0.69 µM) | 4 (≈ 2.76 µM) | 8 (≈ 5.52 µM) | 4 (≈ 2.76 µM) | > 16 | 2 (≈ 1.38 µM) | 4 (≈ 2.76 µM) | > 16 | > 16 | 2 (≈ 1.38 µM) | 4 (≈ 2.76 µM) | 1 (≈ 0.69 µM) | 4 (≈ 2.76 µM) |  |
| CC(=O)NC[C@H]1CN(c2ccc(N3Cc4cn(C)nc4C3)c(F)c2)C(=O)O1 | 1 (≈ 2.68 µM) | 2 (≈ 5.36 µM) | 1 (≈ 2.68 µM) | 2 (≈ 5.36 µM) | 0.5 (≈ 1.34 µM) | 1 (≈ 2.68 µM) | 1 (≈ 2.68 µM) | 2 (≈ 5.36 µM) | 0.5 (≈ 1.34 µM) | 2 (≈ 5.36 µM) | 0.5 (≈ 1.34 µM) | 1 (≈ 2.68 µM) | 0.5 (≈ 1.34 µM) | 1 (≈ 2.68 µM) | 1 (≈ 2.68 µM) | 1 (≈ 2.68 µM) | 0.5 (≈ 1.34 µM) | 0.5 (≈ 1.34 µM) | 1 (≈ 2.68 µM) | 2 (≈ 5.36 µM) | MIC50 (Legionella pneumophila): 4 µg/mL (≈ 10.7 µM); MIC90 (Legionella pneumophila): 8 µg/mL (≈ 21.4 µM); MIC50 (Streptococcus pneumoniae [10]): 0.5 µg/mL (≈ 1.34 µM); MIC90 (Streptococcus pneumoniae [10]): 0.5 µg/mL (≈ 1.34 µM); MIC (Staphylococcus aureus [11]): 1 µg/mL (≈ 2.68 µM); MIC50 (Streptococcus pneumoniae [12]): 0.5 µg/mL (≈ 1.34 µM); MIC90 (Streptococcus pneumoniae [12]): 0.5 µg/mL (≈ 1.34 µM); MIC (Enterococcus faecalis [13]): 1 µg/mL (≈ 2.68 µM); MIC50 (Streptococcus pneumoniae [14]): 0.5 µg/mL (≈ 1.34 µM); MIC90 (Streptococcus pneumoniae [14]): 0.5 µg/mL (≈ 1.34 µM); MIC50 [15]: 16 µg/mL (≈ 42.9 µM); MIC90 [15]: 32 µg/mL (≈ 85.7 µM); MIC50 (Streptococcus pyogenes): 0.5 µg/mL (≈ 1.34 µM); MIC90 (Streptococcus pyogenes): 0.5 µg/mL (≈ 1.34 µM); MIC50 (Streptococcus pneumoniae [16]): 0.5 µg/mL (≈ 1.34 µM); MIC90 (Streptococcus pneumoniae [16]): 0.5 µg/mL (≈ 1.34 µM); MIC50 (Moraxella catarrhalis): 2 µg/mL (≈ 5.36 µM); MIC90 (Moraxella catarrhalis): 4 µg/mL (≈ 10.7 µM) |
| CC1(C)S[C@@H]2[C@H](NC(=O)Cc3ccccc3)C(=O)N2[C@H]1C(=O)O [PENICILLIN G] |  |  |  |  |  |  |  |  |  |  |  |  |  |  |  |  |  |  |  |  | MIC50 (Streptococcus pneumoniae [14]): 2 µg/mL (≈ 5.98 µM); MIC90 (Streptococcus pneumoniae [14]): 4 µg/mL (≈ 12 µM) |
| C[C@H]1COc2c(N3CCN(C)CC3)c(F)cc3c(=O)c(C(=O)O)cn1c23.C[C@H]1COc2c(N3CCN(C)CC3)c(F)cc3c(=O)c(C(=O)O)cn1c23.O [LEVOFLOXACIN] |  |  |  |  |  |  |  |  |  |  |  |  |  |  |  |  |  |  |  |  | MIC50 (Legionella pneumophila): 0.12 µg/mL; MIC90 (Legionella pneumophila): 0.5 µg/mL; MIC50 (Streptococcus pneumoniae [12]): 16 µg/mL; MIC90 (Streptococcus pneumoniae [12]): > 16 µg/mL; MIC50 [15]: 0.5 µg/mL; MIC90 [15]: 1 µg/mL |
| Cc1onc(-c2ccccc2)c1C(=O)N[C@@H]1C(=O)N2[C@@H]1SC(C)(C)[C@@H]2C(=O)O [OXACILLIN] |  |  | > 32 | > 32 | > 16 | > 16 | 32 (≈ 79.7 µM) | 32 (≈ 79.7 µM) | > 32 | > 32 |  |  | > 16 | > 16 |  |  | 0.12 (≈ 0.299 µM) | 0.25 (≈ 0.623 µM) |  |  |  |
| CC(=O)NC[C@H]1CN(c2ccc(N3CCOCC3)c(F)c2)C(=O)O1 [LINEZOLID] | 2 (≈ 5.93 µM) | 4 (≈ 11.9 µM) | 4 (≈ 11.9 µM) | 4 (≈ 11.9 µM) | 2 (≈ 5.93 µM) | 2 (≈ 5.93 µM) | 4 (≈ 11.9 µM) | 4 (≈ 11.9 µM) | 1 (≈ 2.96 µM) | 4 (≈ 11.9 µM) | 2 (≈ 5.93 µM) | 2 (≈ 5.93 µM) | 2 (≈ 5.93 µM) | 2 (≈ 5.93 µM) | 2 (≈ 5.93 µM) | 4 (≈ 11.9 µM) | 1 (≈ 2.96 µM) | 2 (≈ 5.93 µM) | 4 (≈ 11.9 µM) | 4 (≈ 11.9 µM) | MIC50 (Legionella pneumophila): 4 µg/mL (≈ 11.9 µM); MIC90 (Legionella pneumophila): 16 µg/mL (≈ 47.4 µM); MIC50 (Streptococcus pneumoniae [10]): 1 µg/mL (≈ 2.96 µM); MIC90 (Streptococcus pneumoniae [10]): 1 µg/mL (≈ 2.96 µM); MIC50 (Streptococcus pneumoniae [12]): 0.5 µg/mL (≈ 1.48 µM); MIC90 (Streptococcus pneumoniae [12]): 1 µg/mL (≈ 2.96 µM); MIC50 (Streptococcus pneumoniae [14]): 1 µg/mL (≈ 2.96 µM); MIC90 (Streptococcus pneumoniae [14]): 1 µg/mL (≈ 2.96 µM); MIC50 [15]: > 64 µg/mL; MIC90 [15]: > 64 µg/mL; MIC50 (Streptococcus pyogenes): 1 µg/mL (≈ 2.96 µM); MIC90 (Streptococcus pyogenes): 2 µg/mL (≈ 5.93 µM); MIC50 (Streptococcus pneumoniae [16]): 1 µg/mL (≈ 2.96 µM); MIC90 (Streptococcus pneumoniae [16]): 1 µg/mL (≈ 2.96 µM); MIC50 (Moraxella catarrhalis): 8 µg/mL (≈ 23.7 µM); MIC90 (Moraxella catarrhalis): 8 µg/mL (≈ 23.7 µM) |
| CC[C@H]1OC(=O)[C@H](C)[C@@H](O[C@H]2C[C@@](C)(OC)[C@@H](O)[C@H](C)O2)[C@H](C)[C@@H](O[C@@H]2O[C@H](C)C[C@H](N(C)C)[C@H]2O)[C@](C)(O)C[C@@H](C)C(=O)[C@H](C)[C@@H](O)[C@]1(C)O [ERYTHROMYCIN] |  |  |  |  |  |  |  |  |  |  |  |  |  |  |  |  |  |  |  |  | MIC50 (Streptococcus pyogenes): 8 µg/mL (≈ 10.9 µM); MIC90 (Streptococcus pyogenes): > 16 µg/mL; MIC50 (Streptococcus pneumoniae [16]): 4 µg/mL (≈ 5.45 µM); MIC90 (Streptococcus pneumoniae [16]): > 16 µg/mL; MIC50 (Moraxella catarrhalis): 0.25 µg/mL (≈ 0.341 µM); MIC90 (Moraxella catarrhalis): 0.25 µg/mL (≈ 0.341 µM) |
